Assay results as given in ChEMBL document CHEMBL2177011, “Discovery, synthesis, and biological evaluation of orally active pyrrolidone derivatives as novel inhibitors of p53-MDM2 protein-protein interaction” (J Med Chem, 2012).
Each block holds one compound with its values, some of them ahead of it.

Assays:
[1] = tested on: NCI-H1299; assay: Antiproliferative activity against p53 deficient human NCI-H1299 cells after 72 hrs by MTT assay; assay type: functional, cell-based; conditions: NCI-H1299, 72 h
In short: (§1)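 Cells seeded at 5−6 × 10⁴ per well and cultured 24 h, then exposed in triplicate wells to a range of compound concentrations for 72 h, with 0.1% DMSO as control. MTT (5 mg/mL solution) was added for 4 h at 37 °C, formazan dissolved in DMSO, absorbance read at 570 nm. Drug-free wells served as blanks; IC50 calculated.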

[2] = tested on: U2OS; assay: Antiproliferative activity against human U2OS cells expressing wild type p53 after 72 hrs by MTT assay; assay type: functional, cell-based; conditions: Homo sapiens, U2OS, 72 h; read-out: IC50; in short: as §1
[3] = tested on: A549; assay: Antiproliferative activity against human A549 cells expressing wild type p53 after 72 hrs by MTT assay; assay type: functional, cell-based; in short: as §1
[4] = tested on: SAOS-2; assay: Antiproliferative activity against p53 deficient human Saos2 cells after 72 hrs by MTT assay; assay type: functional, cell-based; conditions: SAOS-2, 72 h; in short: as §1
[5] = molecular target: Tumour suppressor p53/oncoprotein Mdm2 (Homo sapiens, UniProt Q00987); assay: (§2) Inhibition of p53-MDM2 interaction after 1 hr by fluorescence polarization assay; assay type: protein assay
[6] = molecular target: Tumour suppressor p53/oncoprotein Mdm2 (Homo sapiens, UniProt P04637+Q00987); assay: as §2; assay type: protein assay
[7] = molecular target: Tumour suppressor protein p53/Mdm4 (Homo sapiens, UniProt P04637+O15151); assay: (§3) Inhibition of p53-MDMX interaction after 1 hr by fluorescence polarization assay; assay type: protein assay
[8] = molecular target: Tumour suppressor protein p53/Mdm4 (Homo sapiens, UniProt O15151); assay: as §3; assay type: protein assay
[9] = Homo sapiens, A549, 72 h, read-out: IC50

Tumour suppressor p53/oncoprotein Mdm2 (Homo sapiens, UniProt Q00987), sequence (P04637 whole entry): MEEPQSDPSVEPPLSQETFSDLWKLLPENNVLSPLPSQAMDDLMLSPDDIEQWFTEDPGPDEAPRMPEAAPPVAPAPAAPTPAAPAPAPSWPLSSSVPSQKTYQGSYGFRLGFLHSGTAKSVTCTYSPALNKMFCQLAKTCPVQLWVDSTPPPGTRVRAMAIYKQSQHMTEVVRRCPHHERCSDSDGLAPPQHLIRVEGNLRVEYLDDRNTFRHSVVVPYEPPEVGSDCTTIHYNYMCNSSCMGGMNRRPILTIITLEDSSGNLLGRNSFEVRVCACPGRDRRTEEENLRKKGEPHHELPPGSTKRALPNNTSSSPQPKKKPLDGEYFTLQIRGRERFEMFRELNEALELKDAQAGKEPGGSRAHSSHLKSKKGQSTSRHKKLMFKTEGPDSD
Tumour suppressor p53/oncoprotein Mdm2 (Homo sapiens, UniProt Q00987), sequence (Q00987 whole entry): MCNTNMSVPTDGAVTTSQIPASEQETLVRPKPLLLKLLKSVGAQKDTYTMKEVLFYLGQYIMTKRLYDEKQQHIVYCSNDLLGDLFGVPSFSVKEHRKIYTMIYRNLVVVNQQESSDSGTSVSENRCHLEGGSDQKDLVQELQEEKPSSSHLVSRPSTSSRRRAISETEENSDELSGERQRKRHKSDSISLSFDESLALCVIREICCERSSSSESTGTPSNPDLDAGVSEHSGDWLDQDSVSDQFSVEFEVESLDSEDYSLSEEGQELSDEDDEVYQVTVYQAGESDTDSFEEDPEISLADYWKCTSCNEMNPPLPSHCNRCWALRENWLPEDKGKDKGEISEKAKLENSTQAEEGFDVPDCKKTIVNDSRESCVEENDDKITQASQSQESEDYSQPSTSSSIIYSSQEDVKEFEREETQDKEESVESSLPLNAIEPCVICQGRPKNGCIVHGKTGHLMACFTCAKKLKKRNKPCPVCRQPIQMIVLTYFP
Tumour suppressor p53/oncoprotein Mdm2 (Homo sapiens, UniProt P04637+Q00987), sequence (P04637 whole entry): as the sequence (P04637 whole entry) above
Tumour suppressor p53/oncoprotein Mdm2 (Homo sapiens, UniProt P04637+Q00987), sequence (Q00987 whole entry): as the sequence (Q00987 whole entry) above
Tumour suppressor protein p53/Mdm4 (Homo sapiens, UniProt P04637+O15151), sequence (P04637 whole entry): as the sequence (P04637 whole entry) above
Tumour suppressor protein p53/Mdm4 (Homo sapiens, UniProt P04637+O15151), sequence (O15151 whole entry): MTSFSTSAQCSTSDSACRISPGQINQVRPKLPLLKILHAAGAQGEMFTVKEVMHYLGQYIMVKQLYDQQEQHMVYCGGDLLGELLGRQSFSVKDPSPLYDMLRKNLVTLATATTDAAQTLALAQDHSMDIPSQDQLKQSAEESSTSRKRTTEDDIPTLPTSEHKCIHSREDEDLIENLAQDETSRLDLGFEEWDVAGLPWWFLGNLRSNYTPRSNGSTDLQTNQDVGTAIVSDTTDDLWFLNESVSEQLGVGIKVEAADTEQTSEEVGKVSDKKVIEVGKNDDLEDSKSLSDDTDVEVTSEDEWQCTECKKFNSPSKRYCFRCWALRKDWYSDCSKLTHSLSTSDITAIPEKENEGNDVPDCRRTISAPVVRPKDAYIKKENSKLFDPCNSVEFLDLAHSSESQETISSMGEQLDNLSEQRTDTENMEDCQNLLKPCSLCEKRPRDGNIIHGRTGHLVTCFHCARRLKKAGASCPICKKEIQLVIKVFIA
Tumour suppressor protein p53/Mdm4 (Homo sapiens, UniProt O15151), sequence (P04637 whole entry): as the sequence (P04637 whole entry) above
Tumour suppressor protein p53/Mdm4 (Homo sapiens, UniProt O15151), sequence (O15151 whole entry): as the sequence (O15151 whole entry) above

SMILES: COc1ccc(C2C(C(=O)c3ccccc3)=C(O)C(=O)N2CCCn2ccnc2)cc1 (stereo not given)
- Ki [6]: Not Active

SMILES: O=C(C1=C(O)C(=O)N(CCCn2ccnc2)C1c1ccc(Br)cc1)c1ccccc1Cl (stereo not given)
- Ki [6]: Not Active

SMILES: CC(C)(C)c1ccc(C2C(C(=O)c3ccccc3)=C(O)C(=O)N2CCCn2ccnc2)cc1 (stereo not given)
- Ki [5]: 10.9 µM

SMILES: O=C(C1=C(O)C(=O)N(CCCn2ccnc2)C1c1ccc(Cl)cc1Cl)c1ccccc1 (stereo not given)
- Ki [5]: 39.4 µM

SMILES: O=C(CSc1nnc(-c2ccc(O)cc2)n1-c1ccccc1)Nc1ccccc1
- Ki [5]: 86 µM

SMILES: O=C(C1=C(OCc2ccccc2)C(=O)N(CCCn2ccnc2)C1c1ccc(Br)cc1)c1ccccc1 (stereo not given)
- Ki [7]: Not Active
- Ki [5]: 2.07 µM

SMILES: O=C(C1=C(O)C(=O)N(CCCn2ccnc2)C1c1ccc(Br)cc1)c1ccc(Br)cc1 (stereo not given)
- Ki [5]: 24.9 µM

SMILES: O=C(C1=C(O)C(=O)N(CCCn2ccnc2)C1c1ccc(Br)cc1)c1ccccc1[N+](=O)[O-] (stereo not given)
- Ki [5]: 15.3 µM

SMILES: COc1ccc(CCN2C(=O)C(O)=C(C(=O)c3cccs3)C2c2ccc(C)cc2)cc1 (stereo not given)
- Ki [5]: 48.8 µM

SMILES: CCCOC1=C(C(=O)c2ccccc2)C(c2ccc(Br)cc2)N(CCCn2ccnc2)C1=O (stereo not given)
- Ki [8]: 9.32 µM
- Ki [5]: 6.97 µM

SMILES: Cc1ccc(C2C(C(=O)c3ccccc3)=C(O)C(=O)N2CCCn2ccnc2)c(C)c1 (stereo not given)
- Ki [5]: 10.7 µM

SMILES: O=C(C1=C(O)C(=O)N(CCCn2ccnc2)C1c1ccccc1O)c1ccccc1 (stereo not given)
- Ki [6]: Not Active

Further compounds by falling Ki [5], results first:

- Ki [5]: 1.46 µM
SMILES: O=C(C1=C(O)C(=O)N(CCCn2ccnc2)C1c1ccc(Br)cc1)c1ccc(F)cc1 (stereo not given)

- Ki [5]: 1.37 µM
SMILES: O=C(C1=C(O)C(=O)N(CCCn2ccnc2)C1c1ccc(Cl)cc1)c1ccc2c(c1)OCCO2 (stereo not given)

- Ki [5]: 0.88 µM
SMILES: O=C(C1=C(O)C(=O)N(CCCn2ccnc2)C1c1ccc(F)cc1)c1ccccc1 (stereo not given)

- Ki [5]: 0.83 µM
SMILES: O=C(C1=C(O)C(=O)N(CCCn2ccnc2)C1c1cccc([N+](=O)[O-])c1)c1ccccc1 (stereo not given)

- Ki [5]: 0.81 µM
SMILES: O=C(C1=C(O)C(=O)N(CCCn2ccnc2)C1c1ccc(C(F)(F)F)cc1)c1ccccc1 (stereo not given)

- Ki [5]: 0.78 µM
SMILES: Cc1ccc(C2C(C(=O)c3ccccc3)=C(O)C(=O)N2CCCn2ccnc2)cc1 (stereo not given)

- Ki [5]: 0.7 µM
SMILES: O=C(C1=C(O)C(=O)N(CCCn2ccnc2)C1c1ccc([N+](=O)[O-])cc1)c1ccccc1 (stereo not given)

- IC50 [1]: 28.9 µM
- IC50 [2]: 21.9 µM
- IC50 [3, 9]: 35.2 µM
- Ki [8]: 38.9 µM
- Ki [5]: 0.69 µM
SMILES: CCOC1=C(C(=O)c2ccccc2)C(c2ccc(Br)cc2)N(CCCn2ccnc2)C1=O (stereo not given)
- IC50 [4]: 31.7 µM

- Ki [5]: 0.57 µM
SMILES: O=C(C1=C(O)C(=O)N(Cc2cccnc2)C1c1ccc(Cl)cc1)c1ccccc1 (stereo not given)

- IC50 [1]: 25.3 µM
- IC50 [2]: 32.5 µM
- IC50 [3, 9]: 52.8 µM
- Ki [5]: 0.47 µM
SMILES: O=C(C1=C(NCc2ccccc2)C(=O)N(CCCn2ccnc2)C1c1ccc(Br)cc1)c1ccccc1 (stereo not given)
- IC50 [4]: 31.6 µM

- IC50 [1]: 25.4 µM
- IC50 [2]: 30 µM
- IC50 [3, 9]: 27.4 µM
- Ki [5]: 0.43 µM
SMILES: O=C(C1=C(Nc2ccc(F)cc2)C(=O)N(CCCn2ccnc2)C1c1ccc(Br)cc1)c1ccccc1 (stereo not given)
- IC50 [4]: 32.7 µM

- Ki [5]: 0.43 µM
SMILES: O=C(C1=C(O)C(=O)N(CCCn2ccnc2)C1c1ccccc1Br)c1ccccc1 (stereo not given)

- IC50 [1]: 19.9 µM
- IC50 [2]: 26.2 µM
- IC50 [3, 9]: 20.2 µM
- Ki [5]: 0.35 µM
SMILES: CCOc1ccc(NC2=C(C(=O)c3ccccc3)C(c3ccc(Br)cc3)N(CCCn3ccnc3)C2=O)cc1 (stereo not given)
- IC50 [4]: 30.9 µM

- IC50 [1]: 19.4 µM
- IC50 [2]: 12 µM
- IC50 [3, 9]: 24.5 µM
- Ki [5]: 0.27 µM
SMILES: O=C(C1=C(Nc2ccc(I)cc2)C(=O)N(CCCn2ccnc2)C1c1ccc(Br)cc1)c1ccccc1 (stereo not given)
- IC50 [4]: 23.4 µM

- IC50 [1]: 11.5 µM
- IC50 [2]: 11.9 µM
- IC50 [3, 9]: 15.8 µM
- Ki [5]: 0.15 µM
SMILES: O=C(C1=C(Nc2cccc(Br)c2)C(=O)N(CCCn2ccnc2)C1c1ccc(Br)cc1)c1ccccc1 (stereo not given)
- IC50 [4]: 9.09 µM

- IC50 [1]: 21.2 µM
- IC50 [2]: 25.7 µM
- IC50 [3, 9]: 24.1 µM
- Ki [5]: 0.14 µM
SMILES: O=C(C1=C(Nc2ccccc2)C(=O)N(CCCn2ccnc2)C1c1ccc(Br)cc1)c1ccccc1 (stereo not given)
- IC50 [4]: 24.4 µM

- IC50 [1]: 168 µM
- IC50 [2]: 149 µM
- IC50 ([3]; a549): Not Active
- Ki [7]: Not Active
- Ki [5]: 0.048 µM
SMILES: NC1=C(C(=O)c2ccccc2)C(c2ccc(Br)cc2)N(CCCn2ccnc2)C1=O (stereo not given)
- IC50 [4]: 107 µM
